Measurements as given in article PMC4424118 (Nature structural & molecular biology, 2015).

Experiments:
Type in all cases: cell-based
[1] = molecular target: neuromedin B receptor (NMBR; also known as the BB1 bombesin receptor) (Homo sapiens, UniProt P28336); assay: TANGO β-arrestin recruitment assay, NMBR
[2] = molecular target: neuromedin B receptor (NMBR; BB1) (Homo sapiens, UniProt P28336); assay: calcium-release; conditions: BB1-expressing cells
[3] = molecular target: BB2 bombesin receptor (GRPR) (Homo sapiens, UniProt P30550); assay: TANGO β-arrestin recruitment assay, BB2
BB2 bombesin receptor = BB2 bombesin receptor (Homo sapiens, UniProt P30550); assay: calcium mobilization assay, BB2-expressing cells
How it was run: (§1)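 Cells were plated at 15,000/well on poly-L-lysine in DMEM with 500 ug/ml G-418 and 1% dialyzed FBS, then held overnight. Loading was with FLIPR Calcium 4 dye in HBSS/2.5 mM probenecid/20 mM HEPES, pH 7.4–7.8, for 45 min at 37°C plus 15 min at RT. Compounds (10 mM DMSO stocks) ran as 16-point 3-fold dilutions, final 10 μM–0.003 nM. Fluorescence was read 10 s before and 120 s after addition.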

BB3 bombesin receptor = molecular target: T1, BB3 bombesin receptor (Homo sapiens, UniProt P32247); assay: calcium mobilization assay, BB3-expressing cells
T1 sequence (P32247 1-399): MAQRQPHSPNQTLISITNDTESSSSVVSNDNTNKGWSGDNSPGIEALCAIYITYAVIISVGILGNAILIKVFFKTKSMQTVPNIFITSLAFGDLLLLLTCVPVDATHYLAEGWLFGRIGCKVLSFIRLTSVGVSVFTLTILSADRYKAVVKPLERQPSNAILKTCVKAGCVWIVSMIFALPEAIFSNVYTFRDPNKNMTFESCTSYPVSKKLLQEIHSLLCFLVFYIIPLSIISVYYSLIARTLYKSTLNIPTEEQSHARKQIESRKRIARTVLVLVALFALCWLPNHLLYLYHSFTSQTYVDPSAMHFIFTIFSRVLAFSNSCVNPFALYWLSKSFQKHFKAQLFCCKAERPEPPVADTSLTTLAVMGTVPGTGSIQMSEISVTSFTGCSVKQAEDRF
How it was run: as §1

Sequence of BB2 bombesin receptor (P30550 whole entry): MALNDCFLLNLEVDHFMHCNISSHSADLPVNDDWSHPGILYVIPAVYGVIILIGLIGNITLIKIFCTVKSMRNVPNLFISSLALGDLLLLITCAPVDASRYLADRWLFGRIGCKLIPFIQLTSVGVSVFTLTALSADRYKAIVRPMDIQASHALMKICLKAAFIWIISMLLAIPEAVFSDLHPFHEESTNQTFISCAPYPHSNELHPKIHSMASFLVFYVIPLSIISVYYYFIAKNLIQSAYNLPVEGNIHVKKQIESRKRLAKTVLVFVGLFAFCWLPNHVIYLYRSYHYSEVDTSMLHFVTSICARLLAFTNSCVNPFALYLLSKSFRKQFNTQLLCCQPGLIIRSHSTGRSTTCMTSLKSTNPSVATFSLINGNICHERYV
Sequence of BB2 bombesin receptor (GRPR) (P30550 whole entry): as above
Sequence of UniProt P28336 (P28336 whole entry): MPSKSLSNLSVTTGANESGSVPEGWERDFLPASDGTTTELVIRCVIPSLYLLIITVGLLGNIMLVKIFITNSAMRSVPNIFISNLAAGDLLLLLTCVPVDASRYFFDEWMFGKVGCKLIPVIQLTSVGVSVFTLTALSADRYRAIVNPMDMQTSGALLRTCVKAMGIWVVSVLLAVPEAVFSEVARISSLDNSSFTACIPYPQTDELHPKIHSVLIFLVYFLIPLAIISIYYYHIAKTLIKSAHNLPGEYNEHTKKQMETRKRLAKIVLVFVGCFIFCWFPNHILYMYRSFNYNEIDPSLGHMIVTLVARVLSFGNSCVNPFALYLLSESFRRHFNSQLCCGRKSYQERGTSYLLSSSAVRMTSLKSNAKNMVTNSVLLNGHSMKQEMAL
Sequence of neuromedin B receptor (NMBR; BB1) (P28336 whole entry): as above

Question: Which “response of BB1 in the TANGO assay” value [1] does the source give for CC(C)(C)NC(=O)[C@@H]1C[C@@H]2CCCC[C@@H]2CN1C[C@@H](O)[C@H](Cc1ccccc1)NC(=O)[C@H](CC(N)=O)NC(=O)c1ccc2ccccc2n1 [Saquinavir, saquinavir] here?
Answer: insensitive

Question: What about the calcium mobilization response [2] of the same compound?
Answer: did not stimulate a response

Question: And the “response of BB2 in the TANGO assay” value [3]?
Answer: insensitive

Question: What about the calcium mobilization response (BB2 bombesin receptor) of the same compound?
Answer: did not stimulate a response

Question: And the calcium mobilization response (BB3 bombesin receptor)?
Answer: did stimulate a response
